Tested on: MS2 coat protein
Test: apparent Kd, MS2 coat protein; higher = weaker binding; RNA-MaP array; FMN 200 µM where present
Procedure, shortened: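 The apparent Kd is reported as the median of filtered per-cluster binding-curve fits. To get these curves, designs transcribed by stalled E. coli RNA polymerase on Illumina sequencing-chip clusters were titrated with SNAP-549-labelled MS2 coat protein from 0.7 or 1.5 nM, doubling to 3 µM. Titrations were run without and then with constant ligand in 100 mM Tris-HCl pH 7.5, 80 mM KCl, 4 mM MgCl2, BSA, DTT, yeast tRNA and Tween-20, and green signal was normalised to red-channel RNA signal and control-cluster median Fmax.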

[1] = designed as: OFF switch for flavin mononucleotide, no ligand
[2] = ligand present: flavin mononucleotide, designed as: OFF switch for flavin mononucleotide
[3] = designed as: ON switch for flavin mononucleotide, no ligand
[4] = ligand present: flavin mononucleotide, designed as: ON switch for flavin mononucleotide

Row | Sequence | apparent Kd [1] [nM] | apparent Kd [2] [nM] | apparent Kd [3] [nM] | apparent Kd [4] [nM]
1 | UGCACCAACGAGAAGGCACAGAUCCAGCUCUUGACAUGAGGAUCACCCAUGUGAGGAUAUCGUAGGUGCGAAUUGGGACAAUCU | 11 | 98.2 |  | 
2 | UGCACCAACGAGAAGGCACAGAUCCAGCUCUUGACAUGAGGAUCACCCAUGUGAGGAUAUCGUAGGUGCGAUUUGGGACAAUCU | 11 | 91.8 |  | 
3 | UGCAGACAUGAGGAUCACCCAUGUCAGGAUAUUGGACUAUGCAAUGUAUUGUUAGUACCAAGAAGGGACCCGUC | 31.8 | 27.2 |  | 
4 | UGCAGACGAGGAUAUGAUGUCAUAGACAUGAGGAUCACCCAUGUGAUCAAUUAAUUAAGAUCAGAAGGCGUCUGCA | 315 | 218 |  | 
5 | UGCAUGGUAGGAUAUACGGAACAUUAGGGUUUGUUAUGUGGACAUGAGGAUCACCCAUGUAGAAGGGCCGUGCU | 45.9 | 72.3 |  | 
6 | UGCAUGUAAGGAUAUGCAACCGGCGCUCAUUCGCCGGUCAAGCAGAAGGUACAUGAGGAUCACCCAUGUGUCCG | 31.3 | 139 |  | 
7 | UGCAUGUAAGGAUAUGCACUGCGCGAGCCUGACUCGCAAAGGCAGAAGGUACAUGAGGAUCACCCAUGUGAGAA | 72.6 | 64.6 |  | 
8 | UGCCAAGCAGGAUAUGCACGUAAUAACAUGAGGAUCACCCAUGUGACCGAUUUAUAUUCUGCAGAAGGGCUUGGUU | 138 | 242 |  | 
9 | UGCCGGAGCAGAGGAUAUUACAUGAGGAUCACCCAUGUAUGAACCAAUAGCUGGAAACAGCAAUGUAAGAAGGCUGCUCCGACA | 13.4 | 144 |  | 
10 | UGCCGUAGAGGAUAUACAUUGAAUUAGAUUCAUGUAAAACUACAUGAGGAUCACCCAUGUAGAAGGCUAUGGCU | 16.6 | 24.5 |  | 
11 | UGCGUACAAGCAAACAUGAGGAUCACCCAUGUGGUCUCAUGCGAGGAUAUCGGGAAGGAGGAUUCCGAGAAGGUGCGGUGAGCC |  |  | 116 | 27.9
12 | UGGACCGAGCUGUCGGUUGACUCGAAGGAUAUGACAUGAGGAUCACCCAUGUGGGAUCUAAAUUGUCAGAAGGUUGGUUCUGGG | 641 | 276 |  | 
13 | UGGACGACCCGAGGAUAUCAAAGGCCCGGGUAAGUUCCUCAGACAUGAGGAUCACCCAUGUUAAAUGAGAAGGCGGGUAGCCGA | 203 | 268 |  | 
14 | UGGAUCAUCGGAGGAUAUCAUGUAUAUACAUGAGGAUCACCCAUGUCGUACGAGAGUACGGAGAUUGAGAAGGCCGAUGAUCCU |  |  | 38.8 | 14.9
15 | UGGAUGGUAUGAGGAUAUGCGCGCGAAACGCGCGCAGAAGGCAUGUCAAUAGACAUGAGGAUCACCCAUGUACUAUCCAUCCAC |  |  | 121 | 9.41
16 | UGGCAAGUAGGAUAUUGGGUGUGGGACAUGAGGAUCACCCAUGUGAUCACUCAAUCUCUCCGAGAAGGGCUAAGAA | 14 | 15.4 |  | 
17 | UGGGACGUGGGAGGAUAUCGGCCUGUAACAGUACGAGAAGGCCCAGUCCAAUAACAGACGGACAUGAGGAUCACCCAUGUCUCA |  |  | 43.2 | 14.3
18 | UGGUACAACGGAGGAUAUCAUGUAAAUACAUGAGGAUCACCCAUGUCGUACGAGAGUACGGAGAUUGAGAAGGCCGUUGUACCU |  |  | 25.7 | 16.1
19 | UGGUACAUCGGAGGAUAUCAUGUAGAUACAUGAGGAUCACCCAUGUCGAUGGAGACAUCGGAGAUUGAGAAGGCCGAUGUACCU |  |  | 612 | 31.7
20 | UGGUACAUGGGAGGAUAUCCUCAAGAGACAUGAGGAUCACCCAUGUAUUAUAAGCCUAAUGGCAUGGAGAAGGCCCAUGUACCU |  |  | 467 | 49
21 | UGGUACAUGGGAGGAUAUGGGUUGAUAACAUGAGGAUCACCCAUGUUAAAUAUGCCGAGAGGCAACUAGAAGGCCCAUGUACCU |  |  | 482 | 38.2
22 | UGGUACAUGGGAGGAUAUGGGUUGAUAACAUGAGGAUCACCCAUGUUAAAUAUGCCUAGUGGCAACUAGAAGGCCCAUGUACCU |  |  | 317 | 51
23 | UGGUACAUGGGAGGAUAUGGGUUGAUAACAUGAGGAUCACCCAUGUUAAAUGCCGAAAGGCAAAACUAGAAGGCCCAUGUACCU |  |  | 257 | 24.5
24 | UGGUACUACGGAGGAUAUGGGAAGAUACAUGAGGAUCACCCAUGUUUAAGAAUGCCGAGAGGCAACUAGAAGGCCCUAGUACCU |  |  | 401 | 25.2
25 | UGGUACUAGGAAGGAUAUGGGAAGAUACAUGAGGAUCACCCAUGUUUAAGAAUGCCGAGAGGCAACUAGAAGGCCCUAGUACCU |  |  | 596 | 135
26 | UGGUACUAGGGAGGAUAUGGGAAGAUACAUGAGGAUCACCCAUGUUUAAGAAUGCCGAGACGCAACUAGAAGGCCCUAGUACCU |  |  | 354 | 20.9
27 | UGGUACUAGGGAGGAUAUGGGAAGAUACAUGAGGAUCACCCAUGUUUAAGAAUGCCGAGAGGCUACUAGAAGGCCCUAGUACCU |  |  | 268 | 9.69
28 | UGGUACUAGGGAGGAUAUGGGAAGAUACAUGAGGAUCACCCAUGUUUAAGAAUGCGGAGAGGCAACUAGAAGGCCCUAGUACCU |  |  | 351 | 18.9

Row | Sequence | apparent Kd [1] [nM] | apparent Kd [2] [nM] | apparent Kd [3] [nM] | apparent Kd [4] [nM]
29 | UGGUACUAGGGAGGAUAUUGGAAGAUACAUGAGGAUCACCCAUGUUUAAGAAUGCCGAGAGGCAACUAGAAGGCCCUAGUACCU |  |  | 8.37 | 5.09
30 | UGGUCGCGAGGAUAUACAUGAGGAUCACCCAUGUUUGAGCGCCAUCCGUUCGGCUCGUGUAGAAGGUGCACACA | 21.9 | 19.9 |  | 
31 | UGGUGAAGUGUAGGAUAUGGAGGUGGGUUUUGGCCAGAAGGACAUGAGGAUCACCCAUGUGGUAGAGGGUUGGUGGUGGCUCGU | 23.9 | 21.4 |  | 
32 | UGGUUUAGUGUUAGGAUAUAAUCCGAAGUCAGCGAUUAGAAGGAACAUGAGGAUCACCCAUGUUUUAGAUAACC | 16 | 16.9 |  | 
33 | UGUACGGACAUGAGGAUCACCCAUGUAACCAAGCAGUUGGUACAGGAUAUCGCUUAGUGACUGAGCGAGAAGGGUGGUUCUGCA |  |  | 45.2 | 62.6
34 | UGUAUGGACAGAGGAUAUACAGAUAGGAUCUACUAUCAAACAAUCCUCACAUGAGGAUCACCCAUGUAGAAGGCUGUCCAUACU | 105 | 809 |  | 
35 | UGUAUGGACAGAGGAUAUACAGAUAGGAUCUACUAUCAAACAUUCCUGACAUGAGGAUCACCCAUGUAGAAGGCUGUCCAUACU | 21.1 | 79.2 |  | 
36 | UGUCAAGCAGGAUAUGCACGUAAUAACAUGAGGAUCACCCAUGUGACCGAUUUAUAUUCUGCAGAAGGGCUUGGUU | 37.8 | 140 |  | 
37 | UGUCGGAGCAGAGGAUAUACAUGAGGAUCACCCAUGUAAUAAAGUGAAGCCUGGAAACAGGCAAUGUAGAAGGUUGCUCCGACA | 7.2 | 31.5 |  | 
38 | UGUCGGAGCAGAGGAUAUGACAUGAGGAUCACCCAUGUAUGAACCAAUAGCUGGAAACAGCAAUGUAAGAAGGCUGCUCCGACA | 5.98 | 6.79 |  | 
39 | UGUCGGAGCAGAGGAUAUUACAUGAGGAUCACCCAUGUAGGUACCAAUAGCUGGAAACAGCAAUGUAAGAAGGCUGCUCCGACA | 280 | 408 |  | 
40 | UGUCGGAGCAGAGGAUAUUACAUGAGGAUCACCCAUGUAUGAACCAAUAGCUGGAAACAGCAAUGUAAGAAGGCUGCACCGACA | 12.6 | 178 |  | 
41 | UGUCGGAGCAGAGGAUAUUACAUGAGGAUCACCCAUGUAUGAACCAAUAGCUGGAAACAGCAAUGUAAGAAGGCUGCUCCGAAA | 12.3 | 176 |  | 
42 | UGUCGGAGCAGAGGAUAUUACAUGAGGAUCACCCAUGUAUGAACCAAUAGCUGGAAACAGCAAUGUAAGAAGGCUGCUCCGCCA | 11.8 | 187 |  | 
43 | UGUCGGAGCAGAGGAUAUUACAUGAGGAUCACCCAUGUAUGAACCAAUAGCUGGAAACAGCAAUGUAAGAAGGCUGCUCUGACA | 11.5 | 150 |  | 
44 | UGUCGGAGCAGAGGAUAUUACAUGAGGAUCACCCAUGUAUGAACCAAUAGCUGGAAACAGCAAUGUAAGAAGGCUGCUGCGACA | 12.8 | 182 |  | 
45 | UGUCGGAGCAGAGGAUAUUACAUGAGGAUCACCCAUGUAUGAACCAAUAGCUGGCAACAGCAAUGUAAGAAGGCUGCUCCGACA | 12.8 | 168 |  | 
46 | UGUCGGAGCAGAGGAUAUUACAUGAGGAUCACCCAUGUAUGAACGAAUAGCUGGAAACAGCAAUGUAAGAAGGCUGCUCCGACA | 6 | 10.4 |  | 
47 | UGUCGGAGCAGAGGAUAUUACAUGAGGAUCACCCAUGUAUGCACCAAUAGCUGGAAACAGCAAUGUAAGAAGGCUGCUCCGACA | 5.38 | 15.2 |  | 
48 | UGUCGGAGCAGAGGAUAUUACAUGAGGAUCACCCAUGUGGAAGAACCAAGCUGGAAACAGCAAUGUAAGAAGGCUGCUCCGACA | 1010 | 467 |  | 
49 | UGUCGGAUGUAGAAGGGUAGUACAUGAGGAUCACCCAUGUUAACAUGGAAUACAGGAUAUGCGUAUAGUUUUUAUUAAAUUAUA | 108 | 44.3 |  | 
50 | UGUCUAUUUGAAGGAUAUCUAAGCAUAAACCAGAGAGAAGGUCAAUUAUACAUGAGGAUCACCCAUGUUGAGAUUAAUGGGUUA | 27.1 | 40.3 |  | 
51 | UGUCUGAUCUAAUAACAUGAGGAUCACCCAUGUGUUCACAACUAGGAUAUCGAUUGUUAAGACGUCGAGAAGGAGUAUACAUUA | 39 | 53.5 |  | 
52 | UGUGAACAUGAGGAUCACCCAUGUGAGGAUAUACGAGCGUGAGAAAGAUAAAACGAGCGUAGAAGGCACAAGAA | 75.1 | 102 |  | 
53 | UGUGAGUUGAUGUUAGAUAGGAGAACAUGAGGAUCACCCAUGUAGGAUAUUCAAAGACGAAGAUAGAAGAAGGACAUAGGUAUC | 24.8 | 66.2 |  | 
54 | UGUGAGUUGAUGUUAGAUAGGAGUACAUGAGGAUCACCCAUGUAGGAUAUUCAAAGACGAAGAUAGAAGAAGGACAUAGGUUUC | 21.4 | 18.1 |  | 
55 | UGUGCAUCAGGAUAUAUGUGGCGACCGUGAGGUCGAAGGUUACAUGAGGAUCACCCAUGUAGAAGGGAUGUACU | 63.2 | 187 |  | 

— the EternaBench riboswitch data
